Calls of active or inactive are those of the source. The rule behind the calls is not given here.

One series relates to BV-2. Description: Antineuroinflammatory activity in mouse BV-2 cells assessed as inhibition of LPS-induced NO production measured after 24 hrs by Griess reagent based assay. Type of series: functional, cell-based. As to conditions: BV-2, 24 h. A digest of the protocol: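 BV-2 murine microglia in DMEM with 10% heat-inactivated FBS, seeded 2 × 10^4/well and grown 24 h at 37 °C. Then co-treated 24 h with LPS (E. coli 0111:B4, 1 μg/mL) plus test agent in DMSO. Controls were DMSO+LPS and quercetin. Supernatant nitrite by Griess reaction, A540, against a sodium nitrite standard curve. IC50 is the concentration halving NO output.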
(Griess reagent forms a coloured azo dye with nitrite.)

Series [1] has as its system PC-12. Nature of the series: Neurotrophic activity in rat PC-12 cells assessed as induction of NGF-mediated neurite outgrowth at 10 uM measured after 48 hrs by microscopic analysis. Type of series: functional, cell-based. The procedure, abridged:
(§1)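 PC-12 cells (rat) grown in DMEM with 10% heat-inactivated horse serum and 5% FBS at 37 °C, 5% CO2. Plated 1 × 10^4/well on poly-L-lysine for 24 h, then 14 h in low-serum medium (2% HS, 1% FBS). Treated 48 h with compound (DMSO) plus NGF 20 ng/mL; NGF alone as positive control. Triplicate wells, 10 random phase-contrast fields per well, ≥100 cells per field. Neurite-bearing cells counted as percentage of total.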

Series [2] deals with PC-12. Description: Cytotoxicity against rat PC-12 cells at 10 uM. The format is toxicity, cell-based. As to conditions: pc-12, 10 µM.
Series [3] concerns PC-12. Description: Neurotrophic activity in rat PC-12 cells assessed as induction of NGF-mediated neurite outgrowth by measuring neurite bearing cells at 5 uM measured after 48 hrs by microscopic analysis (reference value: 15.7 +/- 0.1%). Type of series: functional. The procedure, abridged:
as §1

Series [4] relates to PC-12. Description: Neurotrophic activity in rat PC-12 cells assessed as induction of NGF-mediated neurite outgrowth by measuring neurite bearing cells at 10 uM measured after 48 hrs by microscopic analysis (reference value: 15.7 +/- 0.1%). The format is functional. The procedure, abridged:
as §1

In general, IC50 refers to the concentration that inhibits the measured activity by half. As for `CC(C)C1=C2[C@H]3CC=C(C=O)CC(=O)[C@]3(C)CC[C@@]2(C)CC1`, the IC50 in the series with BV-2 turned out to be 10.9 µM. Moreover, in the series on PC-12 [1], the outcome was Active.
Turning to `CC(C)C1=C2[C@H]3C[C@H]4O[C@](O)([C@H](O)[C@H]4CO)[C@]3(C)CC[C@@]2(C)CC1`, the IC50 with BV-2 was above 50 µM. In the series on PC-12 [1], the outcome was Active.
As to `CO[C@H]1C[C@@H]2C3=C(C(C)C)CC[C@]3(C)CC[C@@]2(C)[C@@H](O)C=C1C=O`, the IC50 in the series with BV-2 turned out to be 6.9 µM. In addition, the Activity entry in the series on PC-12 [2] was “Toxic”.
In the case of `CC1=CC(=O)[C@]2(C)CC[C@@]3(C)CCC(C(C)C)=C3[C@H]2CC1`, in the series on BV-2, the IC50 amounted to 27.8 µM. Also, the result in the series with PC-12 [1] was Active.
The like results for `CC(C)C1=C2[C@H]3C[C@H]4O[C@](O)(C=C4C4O[C@@H](C)[C@@H](C)O4)[C@]3(C)CC[C@@]2(C)CC1` (some centres not stated) were, in that order, 12 µM and “Active”.
The corresponding values for `CC(C)C1=C2[C@H]3C[C@H]4O[C@](O)([C@H](O)[C@@H]4C4O[C@@H](C)[C@@H](C)O4)[C@]3(C)CC[C@@]2(C)CC1` (some centres not stated) are 15.5 µM and “Active”.
Consider `CC(C)C1=C2[C@H]3C[C@H]4O[C@](O)(C=C4COC(=O)C(C)O)[C@]3(C)CC[C@@]2(C)CC1` (some centres not stated), for which the IC50 in the series with BV-2 was found to be 27.3 µM. The outcome in the series with PC-12 [1] was Active. For the same compound, the Activity with PC-12 [3] is recorded as 28.1%; in the series with PC-12 [4], 32%.
Consider `CC(C)C1=C2[C@H]3C[C@H]4O[C@](O)([C@H](O)[C@@H]4CO)[C@]3(C)CC[C@@]2(C)CC1`, for which the IC50 in the series on BV-2 was above 50 µM. Further, the outcome with PC-12 [1] was Active.
The like results for `COC(OC)C1=C[C@H](O)[C@]2(C)CC[C@@]3(C)CCC(C(C)C)=C3[C@H]2C[C@H]1OC` were, in that order, 36.8 µM and “Active”.
The corresponding values for `CC(C)C1=C2[C@H]3C[C@H]4O[C@](O)(C=C4C(=O)O)[C@]3(C)CC[C@@]2(C)CC1` are above 50 µM and “Active”.
The corresponding values for `CC(C)[C@]12CC[C@]3(C)CC[C@@]4(C)C(=O)C=C(CO)[C@H](O)C[C@@H]4[C@@]31O2` are above 50 µM and “Active”.
Take `CC(C)C1=C2[C@H]3C[C@@H](O)C(CO)=C[C@H](O)[C@]3(C)CC[C@@]2(C)CC1`: the IC50 in the series with BV-2 amounted to 22.1 µM. Moreover, the result in the series on PC-12 [1] was Active.
The like results for `CO[C@H]1C(=O)[C@]2(C)CC[C@@]3(C)CCC(C(C)C)=C3[C@H]2CC=C1C=O` were, in that order, 19.7 µM and “Active”.
As to `CO[C@@H]1C(C=O)=CC[C@@H]2C3=C(C(C)C)CC[C@]3(C)CC[C@@]2(C)[C@H]1O`, the IC50 in the series with BV-2 amounted to 9.1 µM. Also, in the series on PC-12 [2], the Activity entry is given as “Toxic”.
Take `CC1=C[C@H](O)[C@]2(C)CC[C@@]3(C)CCC(C(C)C)=C3[C@H]2CC1`: in the series on BV-2, the IC50 is 32.8 µM. Besides, the result in the series with PC-12 [1] was Active.

These data come from ChEMBL document CHEMBL5244226, “Cyathane Diterpenes from Cultures of the Bird's Nest Fungus Cyathus hookeri and Their Neurotrophic and Anti-neuroinflammatory Activities” (J Nat Prod, 2019).
